For data set [1], the system named is Staphylococcus aureus. In words: Antibacterial activity against Staphylococcus aureus ATCC 25923 after 18 hrs by broth microdilution method. In kind it is functional. In short, it runs like this:
(§1)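 MIC by broth microdilution per ISO 20776-1:2006 and CLSI M07-A8. Inoculum 10^6 cfu/ml in Mueller-Hinton broth with compound serially diluted, final concentrations 2 to 128 ug/ml, duplicate rows, no-drug growth control. Incubation 18 h at 37 °C. MIC taken as lowest concentration giving complete inhibition of visible growth. Each compound tested at least twice.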
A general note: Dilution methods test growth across graded concentrations, often in twofold steps.

Data set [2] has as its system Staphylococcus aureus. Kind of data set: Antibacterial activity against Staphylococcus aureus ATCC 29213 after 18 hrs by broth microdilution method. In kind it is functional. The essentials: as §1
Data set [3] deals with Staphylococcus aureus. In words: Antibacterial activity against Staphylococcus aureus ATCC 9144 after 18 hrs by broth microdilution method. In kind it is functional. In short, it runs like this:
as §1

In data set [4] the test system is Staphylococcus aureus. In words: Antibacterial activity against Staphylococcus aureus ATCC 6538 after 18 hrs by broth microdilution method. In kind it is functional. In short, it runs like this: as §1
The subject of data set [5] is Staphylococcus aureus. Kind of data set: Antibacterial activity against Staphylococcus aureus CIP 65.6 after 18 hrs by broth microdilution method. In kind it is functional. The essentials: as §1
Data set [6] deals with Staphylococcus aureus. Kind of data set: Antibacterial activity against Staphylococcus aureus CIP 103428 after 18 hrs by broth microdilution method. In kind it is functional. The essentials: as §1
The subject of data set [7] is Staphylococcus aureus. In words: Antibacterial activity against methicillin-resistant Staphylococcus aureus CIP 65.25 after 18 hrs by broth microdilution method. In kind it is functional. In short, it runs like this: (§2)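 Broth microdilution following ISO 20776-1:2006 and CLSI M07-A8, in Mueller-Hinton broth. Inoculum was 10^6 cfu/ml, with compound serial dilutions spanning 2 to 128 ug/ml and a compound-free growth control well. Plates were incubated 18 h at 37 °C. MIC was the lowest concentration giving complete inhibition of visible growth. Each compound was tested at least twice.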

Data set [8] relates to Staphylococcus aureus. In words: Antibacterial activity against methicillin-resistant Staphylococcus aureus ATCC 33592 after 18 hrs by broth microdilution method. In kind it is functional. The essentials:
as §2

The test system of data set [9] is Staphylococcus aureus. Kind of data set: Antibacterial activity against vancomycin intermediate Staphylococcus aureus […] after 18 hrs by broth microdilution method. In kind it is functional. In short, it runs like this:
as §2

Data set [10] deals with Staphylococcus epidermidis. Kind of data set: Antibacterial activity against Staphylococcus epidermidis ATCC 12228 after 18 hrs by broth microdilution method. In kind it is functional. In short, it runs like this:
as §1

Data set [11] concerns Staphylococcus epidermidis. Kind of data set: Antibacterial activity against Staphylococcus epidermidis CIP 81.55 after 18 hrs by broth microdilution method. In kind it is functional. The essentials: as §1
In data set [12] the test system is Staphylococcus epidermidis. Kind of data set: Antibacterial activity against Staphylococcus epidermidis CIP 103627 after 18 hrs by broth microdilution method. In kind it is functional. The essentials:
as §1

In data set [13] the test system is Streptococcus pneumoniae. In words: Antibacterial activity against Streptococcus pneumoniae ATCC 49619 after 18 hrs by broth microdilution method. In kind it is functional. The settings on record: ATCC 49619, 18 h. The essentials:
(§3)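 MIC by broth microdilution per ISO 20776-1:2006 and CLSI M07-A8. Inoculum 10^6 cfu/ml in Mueller-Hinton broth […]. Compound serially diluted, final 2 to 128 ug/ml, duplicate rows, no-drug growth control. Read after 18 h at 37 °C as lowest concentration fully inhibiting visible growth. At least two experiments.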

Data set [14] deals with Streptococcus pneumoniae. In words: Antibacterial activity against Streptococcus pneumoniae ATCC 6303 after 18 hrs by broth microdilution method. In kind it is functional. The settings on record: ATCC 6303, 18 h. In short, it runs like this:
as §3

In a further data set the test system is Streptococcus agalactiae. In words: Antibacterial activity against Streptococcus agalactiae ATCC 12400 after 18 hrs by broth microdilution method. The following applies: ATCC 12400, 18 h. In kind it is functional. In short, it runs like this:
as §2

For a further data set, the system named is Streptococcus pyogenes. In words: Antibacterial activity against Streptococcus pyogenes CIP 104226 after 18 hrs by broth microdilution method. In kind it is functional. The following applies: CIP 104226, 18 h. The essentials:
as §2

A further data set concerns Streptococcus mitis. In words: Antibacterial activity against Streptococcus mitis CIP 103335 after 18 hrs by broth microdilution method. In kind it is functional. The following applies: CIP 103335, 18 h. In short, it runs like this:
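Broth microdilution following ISO 20776-1:2006 and CLSI M07-A8, in Mueller-Hinton broth […]. Inoculum was 10^6 cfu/ml, with compound serial dilutions spanning 2 to 128 ug/ml and a compound-free growth control well. Plates were read after 18 h at 37 °C. MIC was the lowest concentration with no visible growth. Each compound was tested at least twice.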

Another data set has as its system Enterococcus faecium. Kind of data set: Antibacterial activity against Enterococcus faecium CIP 54.32 after 18 hrs by broth microdilution method. The following applies: CIP 54.32, 18 h. In kind it is functional. The essentials:
as §2

The subject of the next data set is Enterococcus faecalis. Kind of data set: Antibacterial activity against Enterococcus faecalis ATCC 29212 after 18 hrs by broth microdilution method. In kind it is functional. The following applies: ATCC 29212, 18 h. In short, it runs like this:
as §2

In the next data set the test system is Escherichia coli. In words: Antibacterial activity against Escherichia coli ATCC 25922 after 18 hrs by broth microdilution method. In kind it is functional. The essentials: as §2
In data set [15] the test system is KB. Kind of data set: Cytotoxicity against human KB cells at 10 uM. In kind it is cell-based.
Data set [16] concerns HCT-116. In words: Cytotoxicity against human HCT116 cells at 10 uM. In kind it is cell-based. The following applies: hct-116, 10 µM.
For data set [17], the system named is MRC5. Kind of data set: Cytotoxicity against human MRC5 cells at 10 uM. In kind it is cell-based. The settings on record: mrc5, 10 µM.
Data set [18] has as its system KB. Kind of data set: Cytotoxicity against human KB cells at 1 uM. In kind it is cell-based.
The test system of data set [19] is HCT-116. In words: Cytotoxicity against human HCT116 cells at 1 uM. In kind it is cell-based. The following applies: hct-116, 1 µM.
In data set [20] the test system is MRC5. Kind of data set: Cytotoxicity against human MRC5 cells at 1 uM. In kind it is cell-based. The settings on record: mrc5, 1 µM.
The test system of the next data set is Klebsiella pneumoniae. In words: microbe, parasite or virus in culture. The following applies: ATCC 35657, 18 h.
The test system of a further data set is Enterobacter cloacae. Kind of data set: microbe, parasite or virus in culture. The settings on record: ATCC 13047, 18 h.
Another data set concerns Serratia marcescens. Kind of data set: microbe, parasite or virus in culture. The settings on record: CIP 103551, 18 h.
For a further data set, the system named is Pseudomonas aeruginosa. Kind of data set: microbe, parasite or virus in culture. The settings on record: CIP 5933, 18 h.
In a further data set the test system is Acinetobacter baumannii. Kind of data set: microbe, parasite or virus in culture. The settings on record: ATCC 19606 = CIP 70.34 = JCM 6841, 18 h.

Values after ≈ are worked out from the molar mass of the structure shown. Some results are limits rather than exact numbers.

`Cl.Cl.NCC(NO)c1c[nH]c2cccc(Br)c12` (centres undefined): the MIC came out at 32 µg/mL with Staphylococcus aureus [1] (ATCC 25923, 18 h); 32 µg/mL with Staphylococcus aureus [2] (ATCC 29213, 18 h); 32 µg/mL with Staphylococcus aureus [3] (ATCC 9144, 18 h); 32 µg/mL with Staphylococcus aureus [4] (ATCC 6538, 18 h); 32 µg/mL with Staphylococcus aureus [5] (CIP 65.6, 18 h); 32 µg/mL in the data set on Staphylococcus aureus [6] (CIP 103428, 18 h). In addition, the MIC against Staphylococcus aureus [7] (CIP 65.25, 18 h) came to 32 µg/mL; with Staphylococcus aureus [8] (ATCC 33592, 18 h), 32 µg/mL; in the data set on Staphylococcus aureus [9], 32 µg/mL; in data set [10] (ATCC 12228, 18 h), 32 µg/mL; in [11] (CIP 81.55, 18 h) it was 32 µg/mL; in [12] (CIP 103627, 18 h), 32 µg/mL. Also, the MIC with Streptococcus pneumoniae [13] is 128 µg/mL; in the data set with Streptococcus pneumoniae [14] it was 128 µg/mL; with Streptococcus agalactiae, 128 µg/mL; against Streptococcus pyogenes, 128 µg/mL; against Streptococcus mitis, 128 µg/mL; in the data set on Enterococcus faecium it was over 128 µg/mL. Moreover, the MIC was over 128 µg/mL against Enterococcus faecalis; 128 µg/mL against Escherichia coli (ATCC 25922, 18 h); over 128 µg/mL with Klebsiella pneumoniae; over 128 µg/mL with Enterobacter cloacae; over 128 µg/mL in the data set with Serratia marcescens; over 128 µg/mL in the data set on Pseudomonas aeruginosa. Also, the MIC in the data set with Acinetobacter baumannii is over 128 µg/mL. The Activity entry in the data set with KB [15], in the data set with HCT-116 [16], with MRC5 [17], in the data set with KB [18], in the data set with HCT-116 [19] and in the data set with MRC5 [20] was “Non-toxic” in each case.

`CC(C)(C)OC(=O)NCC(c1c[nH]c2cc(Br)ccc12)N(O)Cc1ccccc1` (centres undefined): the MIC in the data set on Staphylococcus aureus [1] (ATCC 25923, 18 h) is 8 µg/mL (≈ 17.4 µM); against Staphylococcus aureus [2] (ATCC 29213, 18 h), 8 µg/mL (≈ 17.4 µM); in the data set with Staphylococcus aureus [3] (ATCC 9144, 18 h), 8 µg/mL (≈ 17.4 µM); with Staphylococcus aureus [4] (ATCC 6538, 18 h), 8 µg/mL (≈ 17.4 µM); in the data set on Staphylococcus aureus [5] (CIP 65.6, 18 h) it was 8 µg/mL (≈ 17.4 µM); against Staphylococcus aureus [6] (CIP 103428, 18 h), 8 µg/mL (≈ 17.4 µM). In addition, the MIC against Staphylococcus aureus [7] (CIP 65.25, 18 h) came to 16 µg/mL (≈ 34.8 µM); in the data set on Staphylococcus aureus [8] (ATCC 33592, 18 h), 16 µg/mL (≈ 34.8 µM); with Staphylococcus aureus [9] it was 16 µg/mL (≈ 34.8 µM); in [10] (ATCC 12228, 18 h), 16 µg/mL (≈ 34.8 µM); in [11] (CIP 81.55, 18 h) it was 16 µg/mL (≈ 34.8 µM); in data set [12] (CIP 103627, 18 h) it was 16 µg/mL (≈ 34.8 µM). In addition, the MIC with Streptococcus pneumoniae [13] and against Streptococcus pneumoniae [14] was over 128 µg/mL throughout. For the same compound, the Activity result in the data set on KB [15], in the data set with HCT-116 [16], in the data set with MRC5 [17], in the data set with KB [18], with HCT-116 [19] and with MRC5 [20] was “Non-toxic” each time.

As to GENTAMICIN, the MIC in the data set on Staphylococcus aureus [1], against Staphylococcus aureus [2], against Staphylococcus aureus [3], against Staphylococcus aureus [4], in the data set with Staphylococcus aureus [5] and against Staphylococcus aureus [6] was 0.125 µg/mL throughout. Besides, the MIC in the data set on Staphylococcus aureus [7] is 0.25 µg/mL; against Staphylococcus aureus [8], 0.25 µg/mL; against Staphylococcus aureus [9] it was over 64 µg/mL; in [10], 0.125 µg/mL; in [11], 0.125 µg/mL; in data set [12] it was 0.125 µg/mL. For the same compound, the MIC in the data set with Escherichia coli was 1 µg/mL.

These data come from ChEMBL document CHEMBL1777764, “Synthesis and evaluation of 1-(1H-indol-3-yl)ethanamine derivatives as new antibacterial agents” (Bioorg Med Chem, 2011).
